The text below walks through data of ChEMBL document CHEMBL3244174, “Synthesis and biological activity of some new furan quaternary salts” (J Med Chem, 1977).

Molecules are shown by their SMILES.

In one experiment the test system is Cryptococcus neoformans. Nature of the experiment: Antifungal activity against Cryptococcus neoformans 103 assessed as growth inhibition by agar dilution method. The experiment is classed as functional. (Agar dilution tests growth on a series of plates holding different concentrations.)
For a further experiment, the system named is Salmonella typhi. Nature of the experiment: Antibacterial activity against Salmonella typhi 115 assessed as growth inhibition after 24 hrs by dilution tube method. The class given is functional, Salmonella enterica subsp. enterica serovar Typhi. To be noted: Salmonella enterica, 115, 24 h. The essentials:
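Dilution tube method in Tryptone Soya Broth; MIC (μg/ml) taken as highest dilution preventing visible growth; duplicates at every concentration; nitrofurantoin reference run under same conditions.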

The next experiment deals with Escherichia coli. Nature of the experiment: Antibacterial activity against Escherichia coli 114 assessed as growth inhibition after 24 hrs by dilution tube method. The note with it: Escherichia coli, 114, 24 h. The experiment is classed as functional. The method in brief:
(§1)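 Broth tube dilution in Tryptone Soya Broth, duplicate tubes at each concentration. MIC (μg/ml) was the highest dilution preventing visible growth. Nitrofurantoin run under the same conditions.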

For a further experiment, the system named is Staphylococcus aureus. Nature of the experiment: Antibacterial activity against Staphylococcus aureus ATCC 6538 assessed as growth inhibition after 24 hrs by dilution tube method. The note with it: ATCC 6538, 24 h. The experiment is classed as functional. The essentials: as §1
The test system of a further experiment is Enterococcus faecalis. As to the kind of experiment: Antibacterial activity against Streptococcus faecalis ATCC 10541 assessed as growth inhibition after 24 hrs by dilution tube method. The note with it: ATCC 10541, 24 h. The experiment is classed as functional. The method in brief: as §1
The subject of another experiment is Nannizzia gypsea. As to the kind of experiment: Antifungal activity against Microsporum gypseum 153 CSTM assessed as growth inhibition by agar dilution method. The class given is functional.
A further experiment has as its system Trichophyton rubrum. As to the kind of experiment: Antifungal activity against Trichophyton rubrum 252 CSTM assessed as growth inhibition by agar dilution method. The experiment is classed as functional.
Another experiment deals with Pseudomonas aeruginosa. Nature of the experiment: Antibacterial activity against Pseudomonas aeruginosa ATCC 10145 assessed as growth inhibition after 24 hrs by dilution tube method. The class given is functional. The note with it: ATCC 10145, 24 h. The essentials:
as §1

In the next experiment the test system is Candida albicans. Nature of the experiment: Antifungal activity against Candida albicans SKF 2270 assessed as growth inhibition by agar dilution method. The experiment is classed as functional.
Experiment [1] relates to Agrobacterium tumefaciens. As to the kind of experiment: Antibacterial activity against Agrobacterium tumefaciens NRRL B-36 assessed as growth inhibition after 24 hrs by dilution tube method. The note with it: NRRL B-36, 24 h. The class given is functional. The essentials: as §1
For a further experiment, the system named is Histoplasma capsulatum. Nature of the experiment: Antifungal activity against Histoplasma capsulatum RNSH Hi-70 1/2 assessed as growth inhibition by agar dilution method. The experiment is classed as functional.
The test system of experiment [2] is Trichophyton mentagrophytes. Nature of the experiment: Antifungal activity against Trichophyton mentagrophytes A-280 USPHS assessed as growth inhibition by agar dilution method. The class given is functional.
The next experiment relates to Microsporum canis. Nature of the experiment: Antifungal activity against Microsporum canis VM-200 USPHS assessed as growth inhibition by agar dilution method. The experiment is classed as functional.
Experiment [3] has as its system Mycobacterium tuberculosis. Nature of the experiment: Antibacterial activity against Mycobacterium tuberculosis H37Rv assessed as growth inhibition by serial dilution method. The class given is functional. The method in brief: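 M. tuberculosis H37Rv maintained on Lowenstein–Jensen medium; tested in Youman's medium by serial dilution.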
The next experiment relates to Klebsiella pneumoniae. Nature of the experiment: Antibacterial activity against Klebsiella pneumoniae ATCC 10031 assessed as growth inhibition after 24 hrs by dilution tube method. The class given is functional. The note with it: ATCC 10031, 24 h. The method in brief: as §1

On to `Cc1ccc(C[N+](C)(C)CCOc2c(Br)cc(Br)cc2Br)o1.[Br-]`, for which the MIC in the experiment with Cryptococcus neoformans is 50 µg/mL; in the experiment on Salmonella typhi, greater than 200 µg/mL; with Escherichia coli, greater than 200 µg/mL; in the experiment with Staphylococcus aureus, 50 µg/mL; in the experiment on Enterococcus faecalis it was 50 µg/mL; with Nannizzia gypsea, greater than 200 µg/mL. Also, the MIC with Trichophyton rubrum is greater than 200 µg/mL; with Pseudomonas aeruginosa it was 25 µg/mL; in the experiment on Candida albicans, greater than 200 µg/mL; in experiment [1], 100 µg/mL; in the experiment on Histoplasma capsulatum, greater than 200 µg/mL; in experiment [2] it was greater than 200 µg/mL. The MIC is greater than 200 µg/mL with Microsporum canis, 25 µg/mL in experiment [3] and 50 µg/mL with Klebsiella pneumoniae.
Turning to `C[N+](C)(CCCCCCCCOc1c(Br)cc(Br)cc1Br)Cc1ccc([N+](=O)[O-])o1.[Br-]`, the minimum inhibitory concentration (MIC) is 4 µg/mL in the experiment with Cryptococcus neoformans; greater than 200 µg/mL in the experiment with Salmonella typhi; greater than 200 µg/mL in the experiment on Escherichia coli; 4 µg/mL in the experiment with Staphylococcus aureus; 4 µg/mL in the experiment on Enterococcus faecalis; greater than 200 µg/mL in the experiment on Nannizzia gypsea. Further, the minimal inhibitory concentration (MIC) is greater than 200 µg/mL with Trichophyton rubrum; 2 µg/mL in the experiment on Pseudomonas aeruginosa; greater than 200 µg/mL with Candida albicans; 10 µg/mL in experiment [1]; greater than 200 µg/mL in the experiment with Histoplasma capsulatum; greater than 200 µg/mL in [2]. Besides, the MIC was greater than 200 µg/mL in the experiment on Microsporum canis, 7.5 µg/mL in experiment [3] and 2 µg/mL in the experiment on Klebsiella pneumoniae.
On to `Cc1cc(OCC[N+](C)(C)Cc2ccc(Br)o2)c(C(C)C)cc1Cl.[Br-]`, for which the minimum inhibitory concentration (MIC) is 50 µg/mL in the experiment on Cryptococcus neoformans; 100 µg/mL with Salmonella typhi; greater than 200 µg/mL in the experiment on Escherichia coli; 9 µg/mL in the experiment with Staphylococcus aureus; 25 µg/mL in the experiment on Enterococcus faecalis; greater than 200 µg/mL with Nannizzia gypsea. The minimal inhibitory concentration (MIC) in the experiment with Trichophyton rubrum is greater than 200 µg/mL; in the experiment with Pseudomonas aeruginosa it was 5 µg/mL; in the experiment on Candida albicans it was greater than 200 µg/mL; in experiment [1], 25 µg/mL; with Histoplasma capsulatum, 50 µg/mL; in [2], 100 µg/mL. For the same compound, the MIC with Microsporum canis is 100 µg/mL; in experiment [3] it was 10 µg/mL; in the experiment with Klebsiella pneumoniae, 25 µg/mL.
For `C[N+](C)(CCCCCCOc1c(Br)cc(Br)cc1Br)Cc1ccco1.[Br-]`, the MIC was 25 µg/mL in the experiment with Cryptococcus neoformans; greater than 200 µg/mL with Salmonella typhi; greater than 200 µg/mL in the experiment on Escherichia coli; 25 µg/mL in the experiment on Staphylococcus aureus; 25 µg/mL in the experiment with Enterococcus faecalis; 100 µg/mL with Nannizzia gypsea. The minimum inhibitory concentration (MIC) in the experiment with Trichophyton rubrum turned out to be 100 µg/mL; with Pseudomonas aeruginosa, 5 µg/mL; in the experiment with Candida albicans, 50 µg/mL; in [1], 50 µg/mL; in the experiment on Histoplasma capsulatum it was 50 µg/mL; in experiment [2], 100 µg/mL. The results for the minimal inhibitory concentration (MIC) (in the experiment on Microsporum canis; in experiment [3]; in the experiment with Klebsiella pneumoniae) were 100 µg/mL, 25 µg/mL and 7.5 µg/mL, respectively.
Take `C[N+](C)(CCCCCCCOc1c(Br)cc(Br)cc1Br)Cc1ccc(Br)o1.[Br-]`: the minimal inhibitory concentration (MIC) is 5 µg/mL in the experiment on Cryptococcus neoformans; greater than 200 µg/mL with Salmonella typhi; greater than 200 µg/mL in the experiment on Escherichia coli; 3 µg/mL in the experiment with Staphylococcus aureus; 4 µg/mL in the experiment on Enterococcus faecalis; greater than 200 µg/mL in the experiment on Nannizzia gypsea. Also, the minimal inhibitory concentration (MIC) was greater than 200 µg/mL in the experiment with Trichophyton rubrum; 2 µg/mL in the experiment on Pseudomonas aeruginosa; greater than 200 µg/mL with Candida albicans; 7.5 µg/mL in experiment [1]; greater than 200 µg/mL in the experiment on Histoplasma capsulatum; greater than 200 µg/mL in experiment [2]. For the same compound, the minimal inhibitory concentration (MIC) in the experiment on Microsporum canis is greater than 200 µg/mL; in experiment [3], 25 µg/mL; in the experiment with Klebsiella pneumoniae it was 2 µg/mL.
For the compound `Cc1ccc(C[N+](C)(C)CCCCOc2cc(C)c(Cl)cc2C(C)C)o1.[Br-]`, the MIC is 25 µg/mL with Cryptococcus neoformans; 100 µg/mL in the experiment on Salmonella typhi; greater than 200 µg/mL in the experiment on Escherichia coli; 25 µg/mL in the experiment with Staphylococcus aureus; 25 µg/mL with Enterococcus faecalis; greater than 200 µg/mL with Nannizzia gypsea. Also, the minimum inhibitory concentration (MIC) in the experiment with Trichophyton rubrum is greater than 200 µg/mL; with Pseudomonas aeruginosa, 5 µg/mL; with Candida albicans, 50 µg/mL; in [1] it was 50 µg/mL; with Histoplasma capsulatum, 100 µg/mL; in [2] it was 50 µg/mL. The minimum inhibitory concentration (MIC) with Microsporum canis was 25 µg/mL; in [3], 10 µg/mL; in the experiment with Klebsiella pneumoniae, 5 µg/mL.

What is called MIC is the lowest concentration that inhibits growth of the organism.
